According to ChEMBL document CHEMBL2406946 (Bioorg Med Chem, 2013):

Tests used:
[1] = molecular target: Aldo-keto reductase family 1 member B1 (Bos taurus) (UniProt P16116); test: Ratio of 4-(5-hydroxy-4-oxo-2-phenyl-4H-chromen-7-yloxy)butyl nitrate IC50 to compound IC50 for bovine lens aldose reductase
[2] = molecular target: Aldo-keto reductase family 1 member B1 (Bos taurus, UniProt P16116); test: Inhibition of bovine lens aldose reductase using DL-glyceraldehyde as substrate assessed as NADPH oxidation measured for 10 mins by spectrophotometric analysis
In short: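 Aldose reductase isolated from bovine lens (enzyme at 750 µg/mL protein) in 50 mM PBS pH 6.2 with β-mercaptoethanol, Li2SO4 and NADPH, compounds across a 0.1–10 range. Reaction started with DL-glyceraldehyde. Fall in NADPH absorbance at 340 nm followed for 10 min.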

[3] = Induction of nitric oxide release at 10^-4 M after 1 hr by Griess assay in presence of L-cysteine relative to control; type: physicochemical; details: 100 µM
In short: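 Thiol-triggered NO release: compounds at final 10^-4 M incubated 1 h at 37 °C with L-cysteine. 1 mL of mixture treated with Griess reagent (sulfanilamide, N-naphthylethylenediamine dihydrochloride, phosphoric acid), held 10 min at room temperature, absorbance read at 540 nm. Percent NO released relative to a theoretical maximum of 1 mol NO/mol compound. Sodium nitroprusside served as positive control.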

[4] = molecular target: Aldo-keto reductase family 1 member B1 (Bos taurus) (UniProt P16116); test: Ratio of quercetin IC50 to compound iC50 for bovine lens aldose reductase

Row | Structure (SMILES) | Ratio IC50 [1] | IC50 [2] [nM] | Activity [3] [%] | Ratio IC50 [4]
1 | CCCCOc1cc(O)c2c(=O)cc(-c3ccc4c(c3)OCCO4)oc2c1 |  | 1250 |  | 
2 | CCCCCCOC(=O)COc1cc(O)c2c(=O)cc(-c3ccc4c(c3)OCCO4)oc2c1 |  | 2830 |  | 
3 | O=C(COc1cc(O)c2c(=O)cc(-c3ccc4c(c3)OCCO4)oc2c1)OCCCCCCO[N+](=O)[O-] |  | 1300 | 1.14 | 
4 | CCCCCCOc1cc(O)c2c(=O)cc(-c3ccc(O)c(O)c3)oc2c1 |  | 1810 |  | 
5 | CCOc1cc(O)c2c(=O)cc(-c3ccc4c(c3)OCCO4)oc2c1 |  | 1190 |  | 
6 | O=c1cc(-c2ccc(O)c(O)c2)oc2cc(O)cc(O)c12 [LUTEOLIN] |  | 754 |  | 
7 | CCCCOc1cc(O)c2c(=O)cc(-c3ccc(O)c(O)c3)oc2c1 |  | 769 |  | 
8 | CCCCCCOc1cc(O)c2c(=O)cc(-c3ccc4c(c3)OCCO4)oc2c1 |  | 1710 |  | 

Compounds with a lower IC50 [2], results first:

Row | Ratio IC50 [1] | IC50 [2] [nM] | Activity [3] [%] | Ratio IC50 [4] | Structure (SMILES)
9 | 2.3 | 127 | 2.813 |  | O=c1cc(-c2ccc3c(c2)OCCO3)oc2cc(OCCCCO[N+](=O)[O-])cc(O)c12
10 |  | 491 | 4.637 |  | O=c1cc(-c2ccc(O)c(O)c2)oc2cc(OCCCCCCO[N+](=O)[O-])cc(O)c12
11 |  | 99 | 2.111 | 28.5 | O=c1cc(-c2ccc3c(c2)OCCO3)oc2cc(OCCO[N+](=O)[O-])cc(O)c12
12 |  | 445 | 1.018 |  | O=C(COc1cc(O)c2c(=O)cc(-c3ccc4c(c3)OCCO4)oc2c1)OCCO[N+](=O)[O-]
13 |  | 445 | 1.328 |  | O=c1cc(-c2ccc3c(c2)OCCO3)oc2cc(OCCCCCCO[N+](=O)[O-])cc(O)c12
14 |  | 491 | 1.351 |  | O=C(COc1cc(O)c2c(=O)cc(-c3ccc4c(c3)OCCO4)oc2c1)OCCCCO[N+](=O)[O-]
15 |  | 523 |  |  | CCCCOC(=O)COc1cc(O)c2c(=O)cc(-c3ccc4c(c3)OCCO4)oc2c1
16 |  | 168 | 1.07 |  | O=c1cc(-c2ccc(O)c(O)c2)oc2cc(OCCO[N+](=O)[O-])cc(O)c12
17 |  | 506 |  |  | CCOC(=O)COc1cc(O)c2c(=O)cc(-c3ccc4c(c3)OCCO4)oc2c1
18 |  | 604 |  |  | CCOc1cc(O)c2c(=O)cc(-c3ccc(O)c(O)c3)oc2c1
19 |  | 472 | 2.345 |  | O=c1cc(-c2ccc(O)c(O)c2)oc2cc(OCCCCO[N+](=O)[O-])cc(O)c12
